pIC50: −log10 of the molar value.
What was measured:
[1] = Cytotoxicity against human HuH7 cells assessed as reduction in cell viability after 72 hrs by CCK8 assay; type: functional, cell-based, Huh-7; conditions: for pIC50: Homo sapiens, Huh-7, 72 h, read-out: IC50; for IC50: huh-7
Method in brief: (§1)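 Cells kept in RPMI or DMEM with 10% FBS and 1% penicillin/streptomycin at 37 °C in 5% CO2. Seeded at 400-800 cells/well in 384-well plates and exposed to varying compound concentrations, with solution-only control, for 72 h. CCK8 reagent added, then absorbance read at 450 nm. Plinabulin and TSA were positive controls. Mean SD of three experiments.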

U-937 [2] = test: Cytotoxicity against human U937 cells assessed as reduction in cell viability after 72 hrs by CCK8 assay; type: functional, cell-based; conditions: for pIC50: Homo sapiens, U-937, 72 h, read-out: IC50; for IC50: u-937; method in brief: as §1
MCF7 = test: Cytotoxicity against human MCF7 cells assessed as reduction in cell viability after 72 hrs by CCK8 assay; type: functional, cell-based; conditions: for pIC50: Homo sapiens, MCF7, 72 h, read-out: IC50; for IC50: mcf7; method in brief: as §1
NCI-H1975 [3] = test: Cytotoxicity against human NCI-H1975 cells assessed as viable cells at 10 uM after 24 hrs by CCK8 assay relative to control; type: functional; conditions: NCI-H1975, 24 h, read-out: Activity
Method in brief: (§2)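 Viability of U937, K562 and H1975 cells cultured in RPMI or DMEM with 10% FBS and 1% penicillin/streptomycin at 37 °C in 5% CO2. Cells treated at two fixed concentrations (5 or 10) for 24 or 48 h. Viable cells measured by CCK8 and expressed relative to control. Mean SD of three experiments.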

MOLT-4 = test: Cytotoxicity against human MOLT4 cells assessed as reduction in cell viability after 72 hrs by CCK8 assay; type: functional, cell-based; conditions: for pIC50: Homo sapiens, MOLT-4, 72 h, read-out: IC50; for IC50: molt-4; method in brief: as §1
[4] = Cytotoxicity against human BGC823 cells assessed as reduction in cell viability after 72 hrs by CCK8 assay; type: functional, cell-based, BGC-823; conditions: for pIC50: Homo sapiens, BGC-823, 72 h, read-out: IC50; for IC50: bgc-823; method in brief: as §1
NCI-H1975 [5] = test: Cytotoxicity against human NCI-H1975 cells assessed as viable cells at 10 uM after 48 hrs by CCK8 assay relative to control; type: functional; conditions: NCI-H1975, 48 h, read-out: Activity; method in brief: as §2
U-937 [6] = test: Cytotoxicity against human U937 cells assessed as viable cells at 10 uM after 48 hrs by CCK8 assay relative to control; type: functional; conditions: U-937, 48 h, read-out: Activity; method in brief: as §2
NCI-H1975 [7] = test: Cytotoxicity against human NCI-H1975 cells assessed as viable cells at 5 uM after 24 hrs by CCK8 assay relative to control; type: functional; conditions: NCI-H1975, 24 h, read-out: Activity; method in brief: as §2
K562 [8] = test: Cytotoxicity against human K562 cells assessed as viable cells at 5 uM after 48 hrs by CCK8 assay relative to control; type: functional; conditions: K562, 48 h, read-out: Activity; method in brief: as §2
U-937 [9] = test: Cytotoxicity against human U937 cells assessed as viable cells at 10 uM after 24 hrs by CCK8 assay relative to control; type: functional; conditions: U-937, 24 h, read-out: Activity; method in brief: as §2
U-937 [10] = test: Cytotoxicity against human U937 cells assessed as viable cells at 5 uM after 24 hrs by CCK8 assay relative to control; type: functional; conditions: U-937, 24 h, read-out: Activity; method in brief: as §2
HeLa = test: Cytotoxicity against human HeLa cells assessed as reduction in cell viability after 72 hrs by CCK8 assay; type: functional, cell-based; conditions: for pIC50: Homo sapiens, HeLa, 72 h, read-out: IC50; for IC50: hela; method in brief: as §1
U-937 [11] = test: Cytotoxicity against human U937 cells assessed as viable cells at 5 uM after 48 hrs by CCK8 assay relative to control; type: functional; conditions: U-937, 48 h, read-out: Activity; method in brief: as §2
A549 = test: Cytotoxicity against human A549 cells assessed as reduction in cell viability after 72 hrs by CCK8 assay; type: functional, cell-based; conditions: for pIC50: Homo sapiens, A549, 72 h, read-out: IC50; for IC50: a549; method in brief: as §1
K562 [12] = test: Cytotoxicity against human K562 cells assessed as viable cells at 10 uM after 48 hrs by CCK8 assay relative to control; type: functional; conditions: K562, 48 h, read-out: Activity; method in brief: as §2
HL-60 = test: Cytotoxicity against human HL60 cells assessed as reduction in cell viability after 72 hrs by CCK8 assay; type: functional, cell-based; conditions: for pIC50: Homo sapiens, HL-60, 72 h, read-out: IC50; for IC50: hl-60; method in brief: as §1
K562 [13] = test: Cytotoxicity against human K562 cells assessed as reduction in cell viability after 72 hrs by CCK8 assay; type: functional, cell-based; conditions: for pIC50: Homo sapiens, K562, 72 h, read-out: IC50; for IC50: k562; method in brief: as §1
K562 [14] = test: Cytotoxicity against human K562 cells assessed as viable cells at 10 uM after 24 hrs by CCK8 assay relative to control; type: functional; conditions: K562, 24 h, read-out: Activity; method in brief: as §2
K562 [15] = test: Cytotoxicity against human K562 cells assessed as viable cells at 5 uM after 24 hrs by CCK8 assay relative to control; type: functional; conditions: K562, 24 h, read-out: Activity; method in brief: as §2
NCI-H1975 [16] = test: Cytotoxicity against human NCI-H1975 cells assessed as viable cells at 5 uM after 48 hrs by CCK8 assay relative to control; type: functional; conditions: NCI-H1975, 48 h, read-out: Activity; method in brief: as §2
NCI-H1975 [17] = test: Cytotoxicity against human NCI-H1975 cells assessed as reduction in cell viability after 72 hrs by CCK8 assay; type: functional, cell-based; conditions: for pIC50: Homo sapiens, NCI-H1975, 72 h, read-out: IC50; for IC50: nci-h1975; method in brief: as §1

Compound | pIC50 [1] | pIC50 (U-937 [2]) | pIC50 (MCF7) | pIC50 (MOLT-4) | pIC50 [4] | pIC50 (HeLa) | pIC50 (A549) | pIC50 (HL-60) | pIC50 (K562 [13]) | pIC50 (NCI-H1975 [17]) | IC50 (NCI-H1975 [17]) | IC50 [1] | IC50 (U-937 [2]) | IC50 (MCF7) | IC50 (MOLT-4) | IC50 [4] | IC50 (HeLa) | IC50 (A549) | IC50 (HL-60) | IC50 (K562 [13]) | other results
C=CCn1c(=O)/c(=C\c2cccc(Cl)c2Cl)[nH]c(=O)/c1=C\c1ccccc1OC | 5.92 | 6.30 | 5.68 | 5.92 | 5.66 | 5.80 | 5.64 | 5.70 | 6.05 | 5.35 | – | – | – | – | – | – | – | – | – | – | viability at 10 µM (NCI-H1975 [3]): 98.9%; viability at 10 µM (NCI-H1975 [5]): 42.6%; viability at 10 µM (U-937 [6]): 1.3%; viability at 5 µM (NCI-H1975 [7]): 107%; viability at 5 µM (K562 [8]): 24.2%; viability at 10 µM (U-937 [9]): 8.7%; viability at 5 µM (U-937 [10]): 7%; viability at 5 µM (U-937 [11]): 0.9%; viability at 10 µM (K562 [12]): 14.9%; viability at 10 µM (K562 [14]): 103%; viability at 5 µM (K562 [15]): 104%; viability at 5 µM (NCI-H1975 [16]): 42.7%
C=CCn1c(=O)/c(=C\c2cccc(Br)c2)[nH]c(=O)/c1=C\c1ccccc1OC | 5.64 | 5.96 | 5.27 | 5.30 | 5.23 | 5.27 | 5.27 | 5.28 | 5.62 | – | Not Active | – | – | – | – | – | – | – | – | – | –
C=CCn1c(=O)/c(=C\c2cc(F)ccc2C)[nH]c(=O)/c1=C\c1ccccc1OC | 5.25 | 6.00 | 5.51 | 5.42 | 5.80 | 5.54 | 5.31 | 5.59 | 5.74 | 5.14 | – | – | – | – | – | – | – | – | – | – | –
C=CCn1c(=O)/c(=C\c2cc(OC)c(OC)c(OC)c2)[nH]c(=O)/c1=C\c1cccc(Br)c1 | – | – | – | – | – | – | – | – | – | – | Not Active | Not Active | Not Active | Not Active | Not Active | Not Active | Not Active | Not Active | Not Active | Not Active | –
C=CCn1c(=O)/c(=C\c2cc(OC)c(OC)c(OC)c2)[nH]c(=O)/c1=C\c1ccccc1 | – | – | – | – | – | – | – | – | – | – | Not Active | Not Active | Not Active | Not Active | Not Active | Not Active | Not Active | Not Active | Not Active | Not Active | –

Reference: ChEMBL document CHEMBL3286120, “Design and synthesis of novel soluble 2,5-diketopiperazine derivatives as potential anticancer agents” (Eur J Med Chem, 2014)
